Assay [1] deals with CF HBE cells cultured at ALI. In words: Total nitrate/nitrite release, fluorometric assay, CF HBE ALI cultures. Format: cell-based, human. The following applies: for Effect on AIP-1 stimulated nitrate release: inhibitor 10 μM with AIP-1 50 μM; for Effect on nitrate release evoked by C12: inhibitor 10 μM with C12 100 μM. Summed up:
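Primary CF human bronchial epithelial cells, carrying scrambled shRNA or T2R14 knockdown, were seeded on collagen-coated Transwells at 500,000 cells/well and grown at air-liquid interface to day 30. The apical surface was exposed for 18 h to C12 (100 µM) or AIP-1 (50 µM), with or without gallein or U73122 (10 μM each). Apical secretions were mixed with reductase cofactor for 30 min at room temperature, then total nitrate/nitrite was read fluorometrically.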

Assay [2] deals with T1, T2R14 (Homo sapiens, UniProt Q9NYV8).
T1 sequence (Q9NYV8 1-317): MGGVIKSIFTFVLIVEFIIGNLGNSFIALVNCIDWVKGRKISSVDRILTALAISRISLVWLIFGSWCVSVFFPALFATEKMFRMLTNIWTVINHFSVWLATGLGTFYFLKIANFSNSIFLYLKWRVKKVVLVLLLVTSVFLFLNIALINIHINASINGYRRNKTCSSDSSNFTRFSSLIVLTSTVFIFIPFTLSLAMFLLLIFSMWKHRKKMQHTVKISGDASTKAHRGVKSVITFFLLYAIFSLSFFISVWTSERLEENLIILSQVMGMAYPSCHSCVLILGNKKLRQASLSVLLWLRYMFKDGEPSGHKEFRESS
In words: Intracellular calcium mobilization in HEK293T cells overexpressing T2R14. Format: cell-based. As to conditions: for Intracellular calcium mobilization: HEK293T cells overexpressing T2R14, concentration series. Summed up:
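HEK293T cells overexpressing T2R14 were loaded for agonist-induced intracellular calcium mobilization. They were treated with increasing concentrations of the bacterial quorum-sensing molecule 3-oxo-C12-AHL (4.5–300 μM), tyrosol (15–1000 μM) or farnesol (7.5–500 μM).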
In general terms: Calcium assays in cells follow changes in intracellular calcium, usually with a dye or a luminescent sensor.

For assay [3], the target named is T1, T2R14. Briefly: Intracellular calcium mobilization in human bronchial epithelial. Format: cell-based.
Assay [4] deals with NuLi-1 and CuFi-1 cells. In words: cAMP response to CFTR corrector in airway epithelial cell lines. The class given is cell-based, human. The following applies: 5 µM for 24 h.
[5] abbreviates: EC50, intracellular calcium mobilization, both BCF and BD cells.

Here are results for seven compounds from publication PMC11613190 (iScience, 2024).

Structures are written as SMILES.

On to `CCCCCCCCCC(=O)CC(=O)N[C@H]1CCOC1=O` [C12, 3-oxo-12-AHL], for which the “Total nitrate release vs untreated controls” value in assay [1] (apical exposure 18 h, C12 100 μM, AIP-1 50 μM) is reported as “significant elevation of total nitrate release”. In assay [2], the Intracellular calcium mobilization entry is listed as “concentration dependent increase in intracellular calcium mobilization”. The EC50 in assay [2] (read-out: EC50, intracellular calcium mobilization, HEK 293T cells overexpressing T2R14) was ~60 µM; in assay [3] (read-out: EC50, intracellular calcium mobilization, both BCF and BD cells), ~100 µM.
On to `CN(C)CCOC(c1ccccc1)c1ccccc1` [DPH, diphenhydramine], for which, in assay [3] (EC50, Ca2+ mobilization, all the cell types investigated (NuLi-1, CuFi-1, BD, BCF)), the EC50 was ~500 µM.
For `O=C1OC2(c3ccccc31)c1ccc(O)c(O)c1Oc1c2ccc(O)c1O` [Gallein], in assay [1], the “Effect on AIP-1 stimulated nitrate release” value is “without altering the AIP-1 stimulated release significantly” and the “Effect on nitrate release evoked by C12” value is “reduced the nitrate release evoked by C12”.
As for `COc1ccc2c(c1)CC[C@@H]1[C@@H]2CC[C@]2(C)[C@@H](NCCCCCCN3C(=O)C=CC3=O)CC[C@@H]12` [U73122], in assay [1], the “Effect on AIP-1 stimulated nitrate release” value is reported as “without altering the AIP-1 stimulated release significantly” and the “Effect on nitrate release evoked by C12” value was “reduced the nitrate release evoked by C12”.
For `Cc1ccc(NC(=O)C2(c3ccc4c(c3)OC(F)(F)O4)CC2)nc1-c1cccc(C(=O)O)c1` [VX-809, lumacaftor], the “cAMP levels in response to forskolin” value in assay [4] (CuFi-1 cells) is “significant increase in cAMP levels”; in assay [4] (NuLi cells), “No significant change”.
`CC(C)=CCC/C(C)=C/CC/C(C)=C/CO` [farnesol]: the Intracellular calcium mobilization result in assay [2] is listed as “concentration dependent increase in intracellular calcium mobilization”. In addition, the EC50 in assay [3] (setting [5]) was ~120 µM.
Consider `OCCc1ccc(O)cc1` [tyrosol], for which the Intracellular calcium mobilization entry in assay [2] is “concentration dependent increase in intracellular calcium mobilization”. In assay [3] (setting [5]), the EC50 is ~100 µM.

A word on the EC50: it is the concentration needed to bring the measured effect to its halfway point.
